Screens deposited in PubChem by Broad Institute.
Pf Dd2 growth: blocks growth of Plasmodium falciparum Dd2 parasites. AID 1159554. actives 2.3% (n = 94,000). activity change, % at 10 µM. P. falciparum Dd2 growth, SYBR Green, 72 h; active compounds read low; in the data active = activity change below about -80%
Tcruzi prolif: blocks T. cruzi growth in NIH3T3 culture. actives 5.9% (n = 77,000). AID 624255. T. cruzi beta-gal in NIH3T3, GalScreen luminescence, 90 h. inhibition, % at 8.34 µM;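 active = mean inhibition above about 93%, with at least 55% of replicates each passing it, limit read from the data, passing the limit was not always enough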
GASC1 inh: KDM4C (human) demethylase inhibition; Q9H3R0; GST-KDM4C 2-372, H3K9me3 peptide, LANCE TR-FRET; inhibition, % at 12.5 µM; actives 0.15% (n = 96,000); AID 720574;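 active = mean replicate inhibition above about 25%, with at least 55% of replicates also reaching it, limit read from the data, passing the limit was not always enough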
Target sequence (Q9H3R0 2-372 limits assumed): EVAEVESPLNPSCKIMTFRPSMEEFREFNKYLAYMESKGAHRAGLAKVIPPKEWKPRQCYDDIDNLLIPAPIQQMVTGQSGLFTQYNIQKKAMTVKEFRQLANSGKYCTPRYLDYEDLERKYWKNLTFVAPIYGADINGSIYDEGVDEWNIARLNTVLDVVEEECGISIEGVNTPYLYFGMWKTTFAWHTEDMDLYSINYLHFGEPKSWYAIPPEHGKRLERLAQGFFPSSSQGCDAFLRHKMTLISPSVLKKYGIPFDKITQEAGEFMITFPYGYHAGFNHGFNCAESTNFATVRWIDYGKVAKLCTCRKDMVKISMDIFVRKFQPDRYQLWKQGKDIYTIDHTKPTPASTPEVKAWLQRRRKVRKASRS
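Material: N-terminal GST-fused human GASC-1 (KDM4C) fragment, residues 2-372. Input: 10 nM enzyme. Incubation: enzyme reaction 30 min, then detection 60 min, both room temperature. Doses: one test concentration per compound. Read-out basis: inhibition from TR-FRET ratio decrease. Detection: LANCE TR-FRET, excitation 340 nm, emissions 618 and 671 nm.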
IDH1 R132H inh: IDH1 R132H (human) inhibition | IDH1 R132H reductase, diaphorase/resazurin fluorescence, 60 min | inhibition, % at 10 µM | actives 0.18% (n = 70,000) | AID 624101; in the data active = inhibition above about 34%;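 also: 0% = DMSO and 100% = no enzyme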
Numbers without * were called inactive; ? = inconclusive; · = not tested or not shown; ! = not active in a repeat. Shown are actives, neighbours in structure and some others; about 5.8% of the full set was active somewhere.

SMILES	Pf Dd2 growth	Tcruzi prolif	GASC1 inh	IDH1 R132H inh
Fc1ccc(-c2ccc(C3[C@@H]4CN(Cc5ccccc5)C[C@H]3N4)cc2)cc1 (stereo partly specified)	-82*!	·	41*!	·
COc1ccc(CN2C[C@@H](C)[C@H](OC)CN(C)C(=O)c3cc(NC(=O)c4nc5ccccc5s4)ccc3OC[C@H]2C)cc1	-86*	·	-1	0
O=C(NO)c1ccc(C(=O)N/N=C/c2ccc(F)c(Oc3ccccc3)c2)cc1	·	·	·	0
N#C[C@@H]1[C@H](c2ccc(C#Cc3ccc(F)cc3)cc2)[C@@H](CO)N1C(=O)Nc1ccc(F)cc1	-47	90	-2	·
COC(=O)[C@@H]1[C@@H](CO)[C@@H]2Cn3c(ccc(C4=CCCCC4)c3=O)[C@@H]2N1CCC(F)(F)F	·	18	4	·
CC(C)[C@H](NC(=O)[C@H](C)N(C)C)C(=O)N1CC[C@@H]2Oc3ccc(cc3)/C=C\NC(=O)[C@H](Cc3ccccc3)NC(=O)C21 (stereo partly specified)	·	·	·	0
C[C@H](CO)N1C[C@H](C)[C@H](CN(C)C(=O)Nc2ccc(F)cc2)Oc2c(NC(=O)c3ccc(-c4nccs4)cc3)cccc2C1=O	·	·	-1	·
OC[C@H]1Nc2ccc(-c3cccc(F)c3)cc2[C@H]2[C@@H]1CCN2Cc1ccc(F)cc1	-73	94	1	·
Cc1noc(C)c1S(=O)(=O)N(C)C[C@@H]1OCCCC[C@@H](C)Oc2ccc(NC(=O)Nc3ccc(C(F)(F)F)cc3)cc2C(=O)N([C@H](C)CO)C[C@@H]1C	-44	91	0	·
Cc1cccc(-c2ccc([C@H]3[C@@H](CO)N4CCCCN(Cc5ccncc5)C[C@H]34)cc2)c1	-51	86	3	·
COc1ccc(S(=O)(=O)Nc2ccc3c(c2)C(=O)N([C@H](C)CO)C[C@@H](C)[C@H](CN(C)Cc2ccc(Cl)c(Cl)c2)OCCCC[C@@H](C)O3)cc1	-91*	23	0	·
N#C[C@@H]1[C@H](c2ccc(C3=CCCCC3)cc2)[C@@H](CO)N1C(=O)NC1CCCC1	-83*	·	5	·
Cc1ccc(NC(=O)C(C)Sc2n[nH]c(C)n2)cc1 (stereo unspecified)	·	·	·	0
COc1ccc(NC(=O)Nc2ccc3c(c2)C(=O)N([C@H](C)CO)C[C@H](C)[C@@H](CN(C)CC2CC2)OCCCC[C@H](C)O3)cc1	-84*	93	1	·
COc1ccccc1C#Cc1ccc2c(c1)[C@@H]1[C@@H](CCN1C(=O)c1cccc(F)c1)[C@H](CO)N2	-61	·	-1	·
C[C@@H]1CN([C@H](C)CO)S(=O)(=O)c2ccc(C#Cc3ccncc3)cc2O[C@H]1CN(C)S(=O)(=O)c1ccc(F)cc1	-86*	107	-9	0
COc1ccc(S(=O)(=O)N(C)C[C@@H]2OCCCC[C@@H](C)Oc3ccc(NS(=O)(=O)c4ccc(C)cc4)cc3C(=O)N([C@@H](C)CO)C[C@H]2C)cc1	-43	102*	0	·
C[C@@H]1CN([C@H](C)CO)C(=O)c2cccc(NC(=O)CCCCCC(=O)Nc3ccccc3N)c2O[C@@H]1CN(C)C	-42	·	-1	0
C[C@H](CO)N1C[C@H](C)[C@H](CN(C)S(=O)(=O)c2ccc(Cl)cc2)Oc2ccc(NC(=O)CCCCCC(=O)Nc3ccccc3N)cc2CC1=O	-91*	58	0	·
COCC(=O)N1CC2(C1)CN(Cc1cc(F)ccc1F)[C@H](CO)c1[nH]c3cc(OC)ccc3c12	-87*	·	-1	·
C[C@@H]1CCCCO[C@H](CN(C)C(=O)Nc2ccc(F)cc2)[C@H](C)CN([C@H](C)CO)C(=O)c2cc(NC(=O)C3CCCCC3)ccc2O1	-81*	56	-2	·
COc1ccc(-c2noc(CCCN3C(=O)c4ccccc4C3=O)n2)cc1OC	·	·	·	0
COC(=O)c1ccccc1NC(=O)C1CCCN(S(=O)(=O)c2ccc(Br)cc2)C1 (stereo unspecified)	·	·	·	0
O=C(CCCCCC(=O)N/N=C/c1c(F)c(F)c(F)c(F)c1F)NO	·	·	·	1
COc1ccc(NC(=O)N(C)C[C@@H]2OCc3ccccc3-c3c(n(C)c4ccccc34)C(=O)N([C@H](C)CO)C[C@@H]2C)c(OC)c1	30	17	-1	·
SMILES	Pf Dd2 growth	Tcruzi prolif	GASC1 inh	IDH1 R132H inh
Cc1ccc(S(=O)(=O)N(C)C[C@@H]2Oc3ccc(NC(=O)Cc4cn(C)c5ccccc45)cc3CC(=O)N([C@@H](C)CO)C[C@H]2C)cc1	-83*	48	-6	1
COc1cccc(S(=O)(=O)Nc2ccc3c(c2)[C@H]2C[C@@H](CC(=O)NC4CCCCC4)O[C@H](CO)[C@H]2O3)c1	-18	15	·	?
C[C@H](CO)N1C[C@H](C)[C@@H](CN(C)C(=O)Nc2cc(F)ccc2F)Oc2cc(C#CC3CCCC3)ccc2S1(=O)=O	-2	·	·	2
CCCNC(=O)N1CC2(CN(C(=O)C3CCC3)C2)c2c([nH]c3cc(OC)ccc23)[C@@H]1CO	-84*	·	-1	·
O=P(O)(C1Cc2ccccc2C1)C(O)c1ccco1 (stereo unspecified)	·	·	·	0
CCC(=O)N1CC2(CCN(C(=O)Nc3ccccc3F)CC2)c2c([nH]c3cc(OC)ccc23)[C@@H]1CO	-85*	·	0	·
Cc1cccc(-c2ccc([C@@H]3[C@@H]4CN(C(=O)CN(C)C)C[C@H]3N4)cc2)c1	-85*	·	-3	·
C=CCN1C(=O)[C@@]2(O[C@@H](CCn3cc(CCO)nn3)[C@H]([Si](C)(C)c3ccc(OC)cc3)[C@H]2C)c2cc(NC(=O)c3ccc(OC)cc3)ccc21	·	·	·	66*
CCCC(=O)N1CCC2(CC1)CN(Cc1ccc(Cl)cc1)[C@H](CO)c1[nH]c3cc(OC)ccc3c12	-85*	·	-1	·
COC(=O)c1ccccc1NC(=O)CC1Sc2ccc(C(F)(F)F)cc2NC1=O (stereo unspecified)	·	·	·	0
Cc1ccccc1-c1nnc(SCC(=O)Nc2cc(C(F)(F)F)ccc2N2CCOCC2)o1	·	·	·	0
COc1cccc(S(=O)(=O)N2CCC3(CC2)CN[C@@H](CO)c2[nH]c4cc(OC)ccc4c23)c1	-92*	·	18	·
COc1ccc2c3c(n(C)c2c1)[C@@H](CO)N(C(=O)C1CCC1)CC31CN(C(=O)Nc2cccc(F)c2)C1	-87*	·	-3	·
COc1ccc(-c2cc(C(F)(F)F)n3nc(C(=O)N(C)Cc4cnn(C)c4C)cc3n2)cc1OC	·	·	·	0
C[C@H]1CN([C@@H](C)CO)S(=O)(=O)c2ccc(C#Cc3ccncc3)cc2O[C@@H]1CN(C)S(=O)(=O)c1ccccc1	-93*	23	28*	12
COc1ccc(S(=O)(=O)NCc2cccnc2)c(C)c1C	·	·	·	0
CCCC#Cc1cnc2c(c1)C(=O)N([C@@H](C)CO)C[C@H](C)[C@@H](CN(C)C(=O)Cc1ccncc1)O2	-35	44	-1	51*
O=C(Nc1ccccc1)N1CCCCN2[C@H](CO)[C@H](c3ccc(C#Cc4cccnc4)cc3)[C@@H]2C1	-88*	85	-3	·
COC(=O)c1c(C)oc2ccc(N(C(=O)c3ccccc3)S(=O)(=O)c3cccs3)cc12	·	·	·	-1
COc1ccc2c3c([nH]c2c1)[C@H](CO)N(Cc1ccccc1F)CC31CN(C(=O)C2CCCC2)C1	-87*	·	-1	·
